The test system of data set [1] is Melan-a. Nature of the data set: Cytotoxicity against mouse Melan-a cells assessed as effect on cell viability at <2 uM after 24 to 72 hrs by trypan blue exclusion assay. Format: cell-based.
The test system of data set [2] is Melan-a. The experiment in a line: Induction of melanogenesis in mouse Melan-a cells assessed as effect on tanning property at 40 uM after 48 hrs. In kind it is functional, cell-based.
In data set [3] the test system is Melan-a. The experiment in a line: Inhibition of melanogenesis in mouse Melan-a cells assessed as effect on whitening property at 40 uM after 48 hrs. In kind it is functional, cell-based. In a few lines: (§1)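 Melan-a murine melanocytes in RPMI 1640 with 10% FBS, penicillin/streptomycin and 200 nM PMA at 37 °C and 5% CO2. Seeded at 60,000 cells/well in 6-well plates and treated 48 h with 1–40 µM from 1000X DMSO stock (final 0.1% DMSO) or DMSO alone. For line 1, cells were pretreated 1 h with 1 µM ICI 182780. Melanin is read as A405, % of control.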

The subject of data set [4] is Melan-a. The experiment in a line: Cytotoxicity against mouse Melan-a cells assessed as effect on cell viability at 40 uM after 24 to 72 hrs by trypan blue exclusion assay. In kind it is cell-based. An outline of the steps: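 Melan-a cells seeded at 60,000/well in 6-well plates and treated at 40 µM (0.1% DMSO) for the indicated times. Cells were trypsinized, pelleted at 4 °C, stained with 0.25% trypan blue in PBS and counted in a Malassez chamber. Viability % = [1 − (blue/total cells)] × 100. Mean ± SEM of three independent experiments in duplicate.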

Data set [5] has as its system Melan-a. The experiment in a line: Induction of melanogenesis in mouse Melan-a cells assessed as increase in melanin content at 10 to 40 uM after 48 hrs. In kind it is functional, cell-based. An outline of the steps:
as §1

For data set [6], the system named is Melan-a. The experiment in a line: Induction of melanogenesis in mouse Melan-a cells assessed as increase in melanin content at 40 uM. Format: functional, cell-based.
Data set [7] relates to Melan-a. Nature of the data set: Induction of melanogenesis in mouse Melan-a cells assessed as increase in melanin content at 40 uM after 72 hrs relative to control. Format: functional. In a few lines:
(§2)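 Melan-a cells in PMA-containing RPMI/10% FBS, treated 3 days at 40 µM (0.1% DMSO final) against DMSO-treated controls. Pellets were washed in PBS and extracted with water/EtOH–ether (1/1). Melanin was solubilized in 1 M NaOH/DMSO 90/10 at 80 °C for 1 h, read as A405 and expressed as % of control. Mean ± SEM, t test.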

In data set [8] the test system is Melan-a. Nature of the data set: Induction of melanogenesis in mouse Melan-a cells assessed as effect on pigmentation at 40 uM after 72 hrs by photography. In kind it is functional, cell-based. In a few lines:
(§3)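 Melan-a cells treated with 40 µM or solvent vehicle for 3 days, then photographed to record pigmentation.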

Data set [9] concerns Melan-a. Nature of the data set: Increase in tyrosinase mRNA expression in mouse Melan-a cells at 40 uM after 24 hrs by SYBR green dye based qRT-PCR analysis. In kind it is functional, cell-based. An outline of the steps:
(§4)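 Real-time PCR on Melan-a cells given 40 µM for 24 h. Total RNA was isolated with TRIzol, and Ct values of tyrosinase, TRP-1, TRP-2 and MITF were normalized to cyclophilin A1. Mean of three independent experiments in duplicate.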
Background: Real-time PCR tracks product formation cycle by cycle.

The subject of data set [10] is Melan-a. Nature of the data set: Increase in TRP1 mRNA expression in mouse Melan-a cells at 40 uM after 24 hrs by SYBR green dye based qRT-PCR analysis. Format: functional, cell-based. An outline of the steps: as §4
Data set [11] deals with Melan-a. Nature of the data set: Increase in TRP2 mRNA expression in mouse Melan-a cells at 40 uM after 24 hrs by SYBR green dye based qRT-PCR analysis. In kind it is functional, cell-based. An outline of the steps: as §4
The subject of data set [12] is Melan-a. The experiment in a line: Increase in MITF mRNA expression in mouse Melan-a cells at 40 uM after 24 hrs by SYBR green dye based qRT-PCR analysis. In kind it is functional, cell-based. An outline of the steps: as §4
A short description of data set [13]: Photostability of the compound assessed as compound degradation under sunlight exposed for 6 days in EtOH solution measured by TLC method. In kind it is physicochemical. The conditions noted are these: 144 h.
The nature of data set [14]: Photostability of the compound assessed as compound degradation under sunlight exposed for 6 days in EtOH solution measured in presence of UV-A filter Uvinul A by TLC method. Format: physicochemical. Particulars: 144 h.
For data set [15], the target named is Estrogen receptor beta (Mus musculus) (UniProt O08537). Nature of the data set: Binding affinity to ERbeta in mouse Melan-a cells. Format: cell-based.
For data set [16] the target is unchanged. The experiment in a line: Agonist activity at ERbeta in mouse Melan-a cells assessed as increase in melanin content at 40 uM measured after 48 hrs in presence of ER antagonist ICI 182780. In kind it is cell-based. In a few lines:
as §1

In data set [17] the test system is Melan-a. The experiment in a line: Increase in TRP1 expression in mouse Melan-a cells at 40 uM after 48 hrs by Western blot analysis. On the technique in general: In western blotting, separated proteins are transferred to a membrane and probed.
Data set [18] relates to Melan-a. The experiment in a line: Increase in TRP2 expression in mouse Melan-a cells at 40 uM after 48 hrs by Western blot analysis.
Data set [19] concerns Melan-a. Nature of the data set: Increase in MITF expression in mouse Melan-a cells at 40 uM after 48 hrs by Western blot analysis.
In data set [20] the test system is Melan-a. The experiment in a line: Increase in Rab27a expression in mouse Melan-a cells at 40 uM after 48 hrs by Western blot analysis.
In data set [21] the test system is Melan-a. The experiment in a line: Increase in tyrosinase expression in mouse Melan-a cells at 40 uM after 48 hrs by Western blot analysis.
Data set [22] deals with Melan-a. Nature of the data set: Induction of melanogenesis in mouse Melan-a cells assessed as pro-pigmentation at 40 uM after 48 hrs relative to control. Format: functional. An outline of the steps: as §1
In data set [23] the test system is Melan-a. The experiment in a line: Inhibition of melanogenesis in mouse Melan-a cells assessed as effect on whitening property measured after 48 hrs. Format: functional, cell-based. An outline of the steps:
as §1

The test system of data set [24] is Melan-a. The experiment in a line: Inhibition of melanogenesis in mouse Melan-a cells assessed as reduction in melanin content at 40 uM. In kind it is functional, cell-based.
For data set [25], the system named is Melan-a. The experiment in a line: Inhibition of melanogenesis in mouse Melan-a cells assessed as reduction in melanin content at 40 uM after 72 hrs relative to control. In kind it is functional. An outline of the steps: as §2
Data set [26] deals with Melan-a. The experiment in a line: Inhibition of melanogenesis in mouse Melan-a cells assessed as effect on pigmentation at 40 uM after 72 hrs by photography. In kind it is functional, cell-based. In a few lines: as §3
Data set [27] has as its system Melan-a. Nature of the data set: Decrease in tyrosinase mRNA expression in mouse Melan-a cells at 40 uM after 24 hrs by SYBR green dye based qRT-PCR analysis relative to control. In kind it is functional. In a few lines:
as §4

For data set [28], the system named is Melan-a. Nature of the data set: Decrease in TRP1 mRNA expression in mouse Melan-a cells at 40 uM after 24 hrs by SYBR green dye based qRT-PCR analysis relative to control. Format: functional. In a few lines:
as §4

Data set [29] deals with Melan-a. The experiment in a line: Decrease in TRP2 mRNA expression in mouse Melan-a cells at 40 uM after 24 hrs by SYBR green dye based qRT-PCR analysis relative to control. In kind it is functional. In a few lines:
as §4

The subject of data set [30] is Melan-a. The experiment in a line: Decrease in MITF mRNA expression in mouse Melan-a cells at 40 uM after 24 hrs by SYBR green dye based qRT-PCR analysis relative to control. In kind it is functional. An outline of the steps:
as §4

Data set [31] has as its system Melan-a. The experiment in a line: Effect on TRP2 expression in mouse Melan-a cells at 40 uM after 48 hrs by western blot analysis (reference value: 1).
Data set [32] concerns Melan-a. Nature of the data set: Effect on TRP1 expression in mouse Melan-a cells at 40 uM after 48 hrs by western blot analysis (reference value: 1).
The test system of data set [33] is Melan-a. The experiment in a line: Effect on MITF expression in mouse Melan-a cells at 40 uM after 48 hrs by western blot analysis (reference value: 1).
For data set [34], the system named is Melan-a. The experiment in a line: Effect on Rab27a expression in mouse Melan-a cells at 40 uM after 48 hrs by western blot analysis (reference value: 1).
For data set [35], the system named is Melan-a. Nature of the data set: Effect on tyrosinase expression in mouse Melan-a cells at 40 uM after 48 hrs by western blot analysis (reference value: 1).
For data set [36], the system named is Melan-a. The experiment in a line: Antimelanogenic activity in mouse Melan-a cells assessed as inhibition of alpha-MSH-stimulated melanin synthesis at 40 uM measured after 48 hrs.
The test system of data set [37] is Melan-a. The experiment in a line: Antimelanogenic activity in mouse Melan-a cells assessed as inhibition of UV irradiation-stimulated melanin synthesis at 40 uM measured after 48 hrs.

Calls of active or inactive are those of the source. The rule behind the calls is not given here.

Chain of Estrogen receptor beta (Mus musculus) (O08537 whole entry): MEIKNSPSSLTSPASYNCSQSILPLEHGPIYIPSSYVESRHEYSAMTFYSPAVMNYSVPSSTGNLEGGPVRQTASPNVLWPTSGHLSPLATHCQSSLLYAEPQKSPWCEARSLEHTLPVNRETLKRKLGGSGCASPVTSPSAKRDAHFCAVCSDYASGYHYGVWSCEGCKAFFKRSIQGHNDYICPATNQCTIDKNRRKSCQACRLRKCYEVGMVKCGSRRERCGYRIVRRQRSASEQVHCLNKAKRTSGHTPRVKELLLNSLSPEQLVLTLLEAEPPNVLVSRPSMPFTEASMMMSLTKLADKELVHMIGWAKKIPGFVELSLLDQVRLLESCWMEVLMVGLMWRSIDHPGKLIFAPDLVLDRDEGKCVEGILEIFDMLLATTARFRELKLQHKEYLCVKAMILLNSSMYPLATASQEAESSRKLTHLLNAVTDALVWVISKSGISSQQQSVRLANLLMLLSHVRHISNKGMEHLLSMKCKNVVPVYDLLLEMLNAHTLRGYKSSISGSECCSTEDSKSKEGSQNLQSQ

Take `CC(C)=CCC/C(C)=C/COc1c2occc2cc2ccc(=O)oc12`: the Activity entry in data set [1] is listed as “Toxic”.

Take `COc1c(OC/C=C(\C)CCC=C(C)C)ccc2ccc(=O)oc12`: in data set [2], the result was inactive. Also, the inhibition (in general, the share of the control response that was lost under treatment) in [3] was “inactive”.

Take `COc1c(OCC=C(C)C)ccc2ccc(=O)oc12`: the result in [2] was inactive. In addition, in data set [3], the inhibition result was “inactive”.

As for `COc1cc(OC/C=C(\C)CCC=C(C)C)c2ccc(=O)oc2c1`, in [2], the result was inactive. For the same compound, the inhibition result in [3] was “inactive”.

For `COc1cc2ccc(=O)oc2cc1OC/C=C(\C)CCC=C(C)C`, in data set [2], the result was inactive. Moreover, in data set [3], the inhibition entry was “inactive”.

As to `CC(C)=CCOc1ccc2ccc(=O)oc2c1` [7-PRENYLOXYCOUMARIN], the Activity entry in [4] is “Non-Toxic”; in [6], “Dose-dependent effect”. In addition, the outcome in data set [5], in data set [8], in data set [9], in data set [10], in [11] and in [12] was Active. Besides, the result in [15], in data set [16], in [17], in data set [18], in data set [19] and in data set [20] was Active. Moreover, the result in data set [21] was Active. The “fold change (FC)” value in [7] was found to be 6. Further, the results for the Stability entry in [13] and in [14] were “Unstable” and “Stable”, respectively.

As for `CC(C)=CCC/C(C)=C/COc1ccc2ccc(=O)oc2c1` [AURAPTENE], the results for the Activity entry in data set [4] and in [6] were “Non-Toxic” and “Dose-dependent effect”, respectively. Further, the “fold change (FC)” value is 1.3 in data set [22] and 2 in data set [7]. Besides, the outcome in data set [8] and in [15] was Active. The Stability entry in [13] was “Unstable”; in data set [14], “Stable”.

Regarding `CC(C)=CCC/C(C)=C/COc1c2ccoc2cc2oc(=O)ccc12` [BERGAMOTTIN], in [1], the Activity entry is recorded as “Toxic”.

`CC(C)=CCOc1c2ccoc2cc2oc(=O)ccc12` [ISOIMPERATORIN]: the Activity entry in [1] is on record as “Toxic”.

For the compound `CC(C)=CCOc1c2occc2cc2ccc(=O)oc12` [PENTOSALEN], in data set [1], the Activity entry is given as “Toxic”. The result in [2] was inactive. For the same compound, in [3], the inhibition result was “inactive”.

In the case of `O=c1ccc2ccc(O)cc2o1` [UMBELLIFERONE], in [4], the Activity result is recorded as “Non-Toxic”. Moreover, the outcome in [2] was inactive. In data set [3], the inhibition entry is “inactive”.

Turning to `CC(C)=CCC/C(C)=C/CC/C(C)=C/COc1ccc2ccc(=O)oc2c1` [UMBELLIPRENIN], the Activity entry in data set [4] was “Non-Toxic”. Further, the inhibition entry in data set [23] and in data set [24] was “Dose-dependent effect” throughout. The inhibition at 40 µM in [25] was over 70%. Besides, the inhibition result in data set [26], in data set [36] and in [37] was “Active” each time. Besides, the “fold change (FC)” value in [27] is listed as over 2; in data set [28], over 2; in [29], over 2; in data set [30] it was over 2; in data set [31], 0.3; in [32], 0.1. The “fold change (FC)” value in data set [33] came to 0.5; in [34] it was 0.3; in [35], 1.6. Besides, the result in data set [15] was Active.

(Values after ChEMBL document CHEMBL4152246, “Natural oxyprenylated coumarins are modulators of melanogenesis” (Eur J Med Chem, 2018).)
